From ChEMBL document CHEMBL4765486, “Novel Nonsecosteroidal Vitamin D Receptor Modulator Combined with Gemcitabine Enhances Pancreatic Cancer Therapy through Remodeling of the Tumor Microenvironment” (J Med Chem, 2021) come the findings set out here.

For experiment [1], the system named is DSL-6A/C1. Nature of the experiment: Potentiation of gemcitabine-induced antitumor activity against luciferase-tagged rat DSL-6A/C1 cells and GFP-tagged LTC-14 cells co-inoculated in orthotropic xenograft BALB/c nude mouse model of pancreatic cancer assessed as inhibition of collagen deposition at 500 ug/kg, ip administered once every 3 days for 12 days coadministered with gemcitabine at 100 mg/kg and measured after 3 days post last dose by Masson staining based assay. The class given is functional, organism-based. The conditions noted are these: dose 500.0 µg/kg, time 12.0 day. The gist of the method:
(§1)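 In the same orthotopic co-inoculation model, mice received gemcitabine 100 mg/kg ip every 3 days plus compound 500 μg/kg ip for 12 days. Animals were sacrificed 3 days after the last dose. Pancreatic tumour sections were stained with H&E for tissue structure and with Masson's trichrome for collagen deposition, imaged at ×100.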

Experiment [2] has as its target T1, Vitamin D3 receptor (Homo sapiens) (UniProt P11473).
T1 sequence (whole entry): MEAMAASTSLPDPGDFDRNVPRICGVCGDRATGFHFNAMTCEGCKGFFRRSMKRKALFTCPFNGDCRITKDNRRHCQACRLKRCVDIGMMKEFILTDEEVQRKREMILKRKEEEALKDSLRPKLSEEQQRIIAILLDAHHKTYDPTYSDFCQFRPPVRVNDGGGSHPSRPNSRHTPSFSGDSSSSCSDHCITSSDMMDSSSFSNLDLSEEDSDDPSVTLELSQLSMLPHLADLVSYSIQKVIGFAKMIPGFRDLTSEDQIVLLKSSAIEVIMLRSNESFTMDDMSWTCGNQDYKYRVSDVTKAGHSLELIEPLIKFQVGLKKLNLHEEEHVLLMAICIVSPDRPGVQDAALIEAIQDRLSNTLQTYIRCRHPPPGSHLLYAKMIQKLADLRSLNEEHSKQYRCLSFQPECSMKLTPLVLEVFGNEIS
Nature of the experiment: Binding affinity to VDR (unknown origin) at 1 uM by fluorescence polarization assay relative to calcipotriol. The note with it: filed as agonist. A digest of the protocol:
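PolarScreen VDR competitor fluorescence polarization assay with compounds at 1 μM in triplicate. Read-out used 535 nm excitation and 590 nm emission filters.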

Experiment [3] can be described thus: Cytotoxicity against rat LTC-14 cells assessed as reduction in cell proliferation incubated for 24 hrs by MTT assay. The class given is cell-based. The note with it: LTC-14, 24 h.
The test system of experiment [4] is LTC-14. Nature of the experiment: Inhibition of rat LTC-14 cell activation assessed decrease in TGF-beta1 induced Colla1 mRNA expression at 0.5 uM incubated for 24 hrs by q-PCR analysis. The class given is functional. A digest of the protocol:
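Immortalized rat PSC line LTC-14, about 1×10^5 cells per well, was grown 24 h at 37 °C in 5% CO2. Cells then received compound (0.5 μM) plus TGF-β1 for 24 h; TGF-β1 is stated as 0.5 ng/mL in the text and 5 ng/mL in the methods. Col1a1 and Acta2 mRNA were measured by RT-qPCR. Mean ± SD versus TGF-β1 alone.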

Experiment [5] concerns LTC-14. Nature of the experiment: Inhibition of rat LTC-14 cells activation assessed decrease in TGF-beta1 induced collagen 1 protein expression at 0.5 uM incubated for 24 hrs by Western blot analysis. The class given is functional, cell-based. The gist of the method:
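LTC-14 cells were treated for 24 h with compound (0.5 μM) plus TGF-β1 (0.5 ng/mL in the text, 5 ng/mL in the methods). Lysates were run on 10% SDS-PAGE, transferred to PVDF and probed with rabbit anti-collagen I, with β-actin as reference. Bands were quantified by densitometry versus TGF-β1 alone.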

In experiment [6] the test system is LTC-14. Nature of the experiment: Inhibition of rat LTC-14 cells activation assessed as inhibition of Fgf mRNA expression at 0.5 uM treated under conditioned media of DSL-6A/C1 cells for 24 hrs by q-PCR analysis. The experiment is classed as functional, cell-based. A digest of the protocol: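 LTC-14 PSCs were exposed for 24 h to conditioned medium from rat DSL-6A/C1 cancer cells containing compound at 0.5 μM. Pdgfa, Pdgfb, Fgf2, Hgf and Periodin mRNA were quantified by RT-qPCR. Three repeats, mean ± SD versus CM alone.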

For the next experiment, the target named is T2, Vitamin D3 receptor (Homo sapiens, UniProt P11473).
T2 sequence (P11473 whole entry): T1 sequence (whole entry)
Nature of the experiment: Binding affinity to VDR (unknown origin) by fluorescence polarization assay. A digest of the protocol:
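Competitive VDR binding was measured by PolarScreen fluorescence polarization, in triplicate.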
In general terms: In fluorescence polarisation assays a small probe gives low polarisation when free and higher when bound to something large.

In experiment [7] the test system is DSL-6A/C1. Nature of the experiment: Antiproliferative activity against rat DSL-6A/C1 cells assessed as reduction in cell viability at 0.5 uM incubated for 24 hrs compound treated LTC-14-CM cells by MTT assay. The experiment is classed as functional, cell-based. A digest of the protocol:
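LTC-14 PSCs were pretreated with compound for 24 h. Their collected supernatant was used to culture DSL-6A/C1 cells, and proliferation was read by MTT: 4 h incubation with MTT (5 mg/mL stock), absorbance at 570 nm. Run in triplicate, compared with untreated PSC-CM.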
On the technique in general: Formazan colour is commonly taken as a measure of viable cells.

Experiment [8] deals with T1, Vitamin D3 receptor (Homo sapiens). Nature of the experiment: Agonist activity at VDR (unknown origin) expressed in HEK293 cells co-transfected with pGL4.27-SPP3-Luc and CMV-hRXRalpha and pCMX-Renilla plasmids after 24 hrs by dual luciferase reporter gene assay. The experiment is classed as cell-based. The conditions noted are these: filed as agonist, dose 0.0001-1 µM. A digest of the protocol: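 HEK293 cells in 48-well plates were transfected per well with 40 ng TK-Spp×3-LUC reporter, 20 ng pCMX-Renilla, 30 ng pENTER-CMV-hRXRα and 100 ng pCMX-VDR using Lipofectamine 2000. Compounds were added 8 h post-transfection, and dual-luciferase activity was read 24 h later. Firefly signal was normalised to Renilla. The experiment was run three times.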
For orientation: In a reporter assay the amount or activity of a reporter protein is the signal.

Experiment [9] concerns DSL-6A/C1. Nature of the experiment: Potentiation of gemcitabine-induced antitumor activity against luciferase-tagged rat DSL-6A/C1 cells and GFP-tagged LTC-14 cells co-inoculated in orthotropic xenograft BALB/c nude mouse model of pancreatic cancer assessed as reduction in tumor volume at 500 ug/kg, ip administered once every 3 days for 12 days coadministered with gemcitabine at 100 mg/kg and measured after 3 days post last dose by IVIS optical imaging analysis. The class given is functional, organism-based. The note with it: dose 500.0 µg/kg, time 12.0 day. A digest of the protocol:
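DSL-6A/C1-luci and LTC-14-GFP cells were co-inoculated orthotopically into the pancreas of nude mice, n=5 per group. Treatment began 7 days after grafting (methods) or 14 days (text). Gemcitabine 100 mg/kg ip every 3 days, alone or with compound 500 μg/kg or calcipotriol 60 μg/kg in ethanol/polyoxyethylene castor oil/saline (1:1:18), for 12 days. Tumour growth was followed by bioluminescence imaging.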

Experiment [10] has as its system DSL-6A/C1. Nature of the experiment: Potentiation of gemcitabine-induced antitumor activity against luciferase-tagged rat DSL-6A/C1 cells and GFP-tagged LTC-14 cells co-inoculated in orthotropic xenograft BALB/c nude mouse model of pancreatic cancer assessed as decrease in density of tumor tissue at 500 ug/kg, ip administered once every 3 days for 12 days coadministered with gemcitabine at 100 mg/kg and measured after 3 days post last dose by hematoxylin and eosin staining based assay. The experiment is classed as functional, organism-based. The note with it: dose 500.0 µg/kg, time 12.0 day. A digest of the protocol:
as §1

The test system of a further experiment is Mus musculus. Nature of the experiment: Inhibition of GFP-tagged rat LTC-14 cells activation in BALB/c nude mouse xenografted along with luciferase-tagged DSL-6A/C1-Luc cells assessed as reduction in alpha-smooth muscle actin expression in tumor at 500 ug/kg, ip administered once every 3 days for 12 days coadministered with gemcitabine at 100 mg/kg by DAPI staining based laser confocal scanning microscopy. The note with it: dose 500.0 µg/kg, time 12.0 day. The class given is functional, organism-based. The gist of the method: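 Tumours were taken from orthotopic co-inoculated nude mice given gemcitabine 100 mg/kg plus compound (500 μg/kg) or calcipotriol (60 μg/kg) ip for 12 days. Sections were fixed in 4% PFA, permeabilised with 0.5% Triton X-100 and blocked in 5% BSA. They were incubated with anti-α-SMA overnight at 4 °C, then an Alexa Fluor 594 secondary for 1 h at 37 °C, DAPI-counterstained and imaged by confocal microscopy.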

Activity calls are given as the source filed them. Unless noted, no cut-off for these calls is given here. Some results are limits rather than exact numbers.

In general, IC50 refers to the concentration at which inhibition is half-maximal. `CCn1cc(C(CC)(CC)c2ccc(OCC(C)O)c(C)c2)cc1C(=O)NCCN1CCN(C)CC1` (configuration not stated): the outcome in the experiment on DSL-6A/C1 [1], in the experiment with DSL-6A/C1 [7] and in the experiment on DSL-6A/C1 [10] was Active. Besides, in experiment [2], the RBA stood at 89%. Moreover, the IC50 is more than 10000 nM in [3] and 57.2 nM on Vitamin D3 receptor. Moreover, the inhibition result with LTC-14 [4], in the experiment on LTC-14 [5], with LTC-14 [6] and in the experiment with Mus musculus was “Active” each time. Also, the Activity entry in experiment [8] was “Dose-dependent effect”. Moreover, the TGI entry in the experiment on DSL-6A/C1 [9] was “Active”.
